Article PMC11974842 (bioRxiv, 2025)

What was measured:
Cia1 = conditions: via C-terminal tryptophan; ref [26]; cited from earlier work
HsCia2a = assay: Affinity copurification of HsCia1 with HsCia2a; format: binding, Homo sapiens; conditions: strep-tagged HsCia1 bait, HsCia2a prey
Outline: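 Recombinant human Cia1, wild-type or R65A variant, carries the strep tag as bait. Human Cia2a is the prey. Copurified proteins are compared between the two bait forms. Uncropped gels, including input samples and controls, accompany the analysis.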

[1] = Melting temperature by Thermofluor; format: physicochemical, Homo sapiens; conditions: R65W vs WT HsCia1
CtCia1-Cia2 = assay: Affinity copurification of ScMet18 with CtCia1-Cia2; format: binding, Chaetomium thermophilum

## Viperin: CIA client
Cia1
  binding to Cia1: binds Cia1 via Viperin’s C-terminal tryptophan

## Hs R65WCia1: human Cia1 pathogenic variant implicated in a fatal neuromuscular disorder
HsCia2a
  interaction with HsCia2a: strongly disrupted
[1]
  thermostability of HsCia1: without impacting Cia1’s thermostability
[1]; listed as R65W HsCia1
  thermostability of HsCia1: did not affect the stability of HsCia1 in vitro

B1: ScMet18: S. cerevisiae Met18 with N-terminal His6-SUMO tag (protein)
chain: MTPDELNSAVVTFMANLNIDDSKANETASTVTDSIVHRSIKLLEVVVALKDYFLSENEVERKKALTCLTTILAKTPKDHLSKNECSVIFQFYQSKLDDQALAKEVLEGFAALAPMKYVSINEIAQLLRLLLDNYQQGQHLASTRLWPFKILRKIFDRFFVNGSSTEQVKRINDLFIETFLHVANGEKDPRNLLLSFALNKSITSSLQNVENFKEDLFDVLFCYFPITFKPPKHDPYKISNQDLKTALRSAITATPLFAEDAYSNLLDKLTASSPVVKNDTLLTLLECVRKFGGSSILENWTLLWNALKFEIMQNSEGNENTLLNPYNKDQQSDDVGQYTNYDACLKIINLMALQLYNFDKVSFEKFFTHVLDELKPNFKYEKDLKQTCQILSAIGSGNVEIFNKVISSTFPLFLINTSEVAKLKLLIMNFSFFVDSYIDLFGRTSKESLGTPVPNNKMAEYKDEIIMILSMALTRSSKAEVTIRTLSVIQFTKMIKMKGFLTPEEVSLIIQYFTEEILTDNNKNIYYACLEGLKTISEIYEDLVFEISLKKLLDLLPDCFEEKIRVNDEENIHIETILKIILDFTTSRHILVKESITFLATKLNRVAKISKSREYCFLLISTIYSLFNNNNQNENVLNEEDALALKNAIEPKLFEIITQESAIVSDNYNLTLLSNVLFFTNLKIPQAAHQEELDRYNELFISEGKIRILDTPNVLAISYAKILSALNKNCQFPQKFTVLFGTVQLLKKHAPRMTETEKLGYLELLLVLSNKFVSEKDVIGLFDWKDLSVINLEVMVWLTKGLIMQNSLESSEIAKKFIDLLSNEEIGSLVSKLFEVFVMDISSLKKFKGISWNNNVKILYKQKFFGDIFQTLVSNYKNTVDMTIKCNYLTALSLVLKHTPSQSVGPFINDLFPLLLQALDMPDPEVRVSALETLKDTTDKHHTLITEHVSTIVPLLLSLSLPHKYNSVSVRLIALQLLEMITTVVPLNYCLSYQDDVLSALIPVLSDKKRIIRKQCVDTRQVYYELGQIPFE
modifications: left off: His6, N-terminal, state not stated | SUMO, N-terminal, state not stated
CtCia1-Cia2
  binding to CtCia1-Cia2: can bind to CtCia1-Cia2
